Measured values as given in ChEMBL document CHEMBL1268986, “Inhibition of Bfl-1 with N-aryl maleimides” (Bioorg Med Chem Lett, 2010).

Key:
[1] = target: T1, Bcl-2-related protein A1 (Homo sapiens, UniProt Q16548); experiment: Inhibition of N-terminal FITC BH3 peptide binding to GST-tagged Bfl1 by fluorescence polarization assay
T1 sequence (Q16548 whole entry): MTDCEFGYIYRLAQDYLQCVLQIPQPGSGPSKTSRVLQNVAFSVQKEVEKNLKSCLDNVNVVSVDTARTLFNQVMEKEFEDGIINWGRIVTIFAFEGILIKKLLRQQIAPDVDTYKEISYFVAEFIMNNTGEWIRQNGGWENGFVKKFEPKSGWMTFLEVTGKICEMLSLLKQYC
Method in brief: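 Then FITC-Bid BH3 peptide (5.6 nM working solution) was added and incubated 4 h at room temperature. Ten concentrations in 10% DMSO. Fluorescence polarization read at ex 485/em 530 nm. IC50 from sigmoidal dose-response non-linear regression.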

[2] = target: T1, Bcl-2-related protein A1; experiment: Inhibition of N-terminal FITC BH3 peptide binding to GST-tagged Bfl1 by time resolved-FRET assay
Method in brief: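 10-point 2-fold dilution series in 10% final DMSO, in duplicate wells. FITC-Bid (5.6 nM) plus Tb-antibody (2.5 nM) was then added and incubated 4 h at room temperature. TR-FRET read at ex 340 nm, signal taken as the 520/490 nm emission ratio.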

IC50 [1] | IC50 [2] | SMILES
1.7 µM | 1 µM | CCN1CCN(C2=C(Cl)C(=O)N(c3ccc(Cl)c(Cl)c3)C2=O)CC1
– | 1.4 µM | CN1CCN(C2=C(Cl)C(=O)N(c3ccc(Cl)cc3Cl)C2=O)CC1
0.6 µM | 0.8 µM | CN1CCN(C2=C(Cl)C(=O)N(c3ccc(Cl)c(Cl)c3)C2=O)CC1
2.1 µM | 1.2 µM | CN1CCN(C2=C(Cl)C(=O)N(c3cccc(Cl)c3)C2=O)CC1
2.4 µM | 1.9 µM | CN1CCN(C2=C(Cl)C(=O)N(c3cc(Cl)cc(Cl)c3)C2=O)CC1
0.24 µM | 0.62 µM | O=C1C(Cl)=C(N2CCN(CCO)CC2)C(=O)N1c1ccc(Cl)c(Cl)c1
9.6 µM | 6.2 µM | COc1ccccc1N1CCN(C2=C(Cl)C(=O)N(c3ccc(Cl)c(Cl)c3)C2=O)CC1
10.5 µM | 3.3 µM | CCCCN1CCN(C2=C(Cl)C(=O)N(c3ccc(Cl)c(Cl)c3)C2=O)CC1
3.3 µM | 1 µM | CN1CCN(C2=C(Cl)C(=O)N(c3ccccc3Cl)C2=O)CC1
4.9 µM | 4.1 µM | O=C1C(Cl)=C(N2CCN(c3ccccc3)CC2)C(=O)N1c1ccc(Cl)c(Cl)c1
2.4 µM | 1.3 µM | O=C1C(Cl)=C(N2CCN(Cc3ccccc3)CC2)C(=O)N1c1ccc(Cl)c(Cl)c1
12.6 µM | 10.8 µM | Cc1cccc(N2C(=O)C(Cl)=C(N3CCN(C)CC3)C2=O)c1
6.8 µM | 3.9 µM | CN1CCN(C2=C(Cl)C(=O)N(c3cccc([N+](=O)[O-])c3)C2=O)CC1
29 µM | 35.6 µM | CN1CCN(C2=C(Cl)C(=O)N(c3ccncc3Cl)C2=O)CC1
– | 2.6 µM | CN1CCN(C2=C(Cl)C(=O)N(c3cccc(Cl)c3Cl)C2=O)CC1

More lines, now with the values behind:

SMILES | IC50 [1] | IC50 [2]
C[C@H]1CN(C2=C(Cl)C(=O)N(c3ccc(Cl)c(Cl)c3)C2=O)CCN1 | 2.2 µM | 1.1 µM
O=C1C(Cl)=C(N2CCN(C/C=C/c3ccccc3)CC2)C(=O)N1c1ccc(Cl)c(Cl)c1 | 0.25 µM | 0.69 µM
O=C1C(Cl)=C(N2CCCC2)C(=O)N1c1ccc(Cl)c(Cl)c1 | > 50 µM | > 50 µM
COc1ccc(N2CCN(C3=C(Cl)C(=O)N(c4ccc(Cl)c(Cl)c4)C3=O)CC2)cc1 | > 10 µM | 8.3 µM
O=C1C(Cl)=C(N2CCOCC2)C(=O)N1c1ccc(Cl)c(Cl)c1 | 0.8 µM | 0.45 µM
O=C1C(Cl)=C(N2CCN(c3cccc(C(F)(F)F)c3)CC2)C(=O)N1c1ccc(Cl)c(Cl)c1 | > 10 µM | > 10 µM
O=C1C(Cl)=C(NCCO)C(=O)N1c1ccc(Cl)c(Cl)c1 | > 50 µM | > 50 µM
CN1CCN(C2CC(=O)N(c3ccc(Cl)c(Cl)c3)C2=O)CC1 (configuration not stated) | > 10 µM | > 10 µM
O=C1C(Cl)=C(N2CCN(CCOCCO)CC2)C(=O)N1c1ccc(Cl)c(Cl)c1 | 0.3 µM | 0.4 µM
CN(C)C1=C(Cl)C(=O)N(c2ccc(Cl)c(Cl)c2)C1=O | 0.3 µM | 0.4 µM
CN1CCN(C2=CC(=O)N(c3ccc(Cl)cc3)C2=O)CC1 | > 10 µM | > 10 µM
Cc1cccc(N2CCN(C3=C(Cl)C(=O)N(c4ccc(Cl)c(Cl)c4)C3=O)CC2)c1 | > 10 µM | 8.3 µM
O=C1C(Cl)=C(NCc2ccccc2)C(=O)N1c1ccc(Cl)c(Cl)c1 | > 50 µM | > 50 µM
CC1C(=O)NCCN1C1=C(Cl)C(=O)N(c2ccc(Cl)c(Cl)c2)C1=O (configuration not stated) | – | 2 µM
O=C1C(Cl)=C(N2CCCCC2)C(=O)N1c1ccc(Cl)c(Cl)c1 | > 50 µM | > 50 µM
O=C1C(Cl)=C(N2CCN(Cc3ccc4c(c3)OCO4)CC2)C(=O)N1c1ccc(Cl)c(Cl)c1 | – | 2.1 µM
C[C@@H]1CN(C2=C(Cl)C(=O)N(c3ccc(Cl)c(Cl)c3)C2=O)CCN1 | 0.6 µM | 0.8 µM
COc1cccc(N2CCN(C3=C(Cl)C(=O)N(c4ccc(Cl)c(Cl)c4)C3=O)CC2)c1 | 1.2 µM | 5 µM
